Experiments:
[1] = tested on: Cryptococcus gattii species complex; assay: Antifungal activity against Cryptococcus gattii after 24 to 72 hrs by broth microdilution method; assay type: functional, Cryptococcus bacillisporus
Summary of the method: (§1)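 Broth microdilution MIC per CLSI M27-A3 (yeasts) or M38-A2 (molds). RPMI 1640 with L-glutamine, without bicarbonate, buffered to pH 7.0 with 0.165 M MOPS. Final test range for the compounds was 0.175–87.5 μM. Incubation at 35°C with visual reading at 24–72 h. MIC was the lowest concentration giving 100% inhibition versus the growth control (azoles 50% or 100%, by organism). Each isolate was run in duplicate in two independent experiments.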

Candida albicans [2] = assay: Antifungal activity against Candida albicans after 48 to 72 hrs; assay type: functional
Summary of the method: (§2)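 MFC: after the MIC read, 30-μl aliquots from each well without visible growth were plated onto Sabouraud dextrose agar and incubated at 35°C. Reading was at 48–72 h for yeasts and up to 7 days for molds. MFC was the lowest concentration with no colonies.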

Candida tropicalis [3] = assay: Antifungal activity against Candida tropicalis after 48 to 72 hrs; assay type: functional; summary of the method: as §2
Candida parapsilosis [4] = assay: Antifungal activity against Candida parapsilosis after 48 to 72 hrs; assay type: functional; summary of the method: as §2
Candida dubliniensis [5] = assay: Antifungal activity against Candida dubliniensis after 48 to 72 hrs; assay type: functional; summary of the method: as §2
[6] = tested on: Meyerozyma guilliermondii; assay: Antifungal activity against Candida guilliermondii after 48 to 72 hrs; assay type: functional; summary of the method: as §2
Clavispora lusitaniae [7] = assay: Antifungal activity against Candida lusitaniae after 48 to 72 hrs; assay type: functional; summary of the method: as §2
[8] = tested on: Cryptococcus gattii species complex; assay: Antifungal activity against Cryptococcus gattii after 48 to 72 hrs; assay type: functional, Cryptococcus bacillisporus; summary of the method: as §2
[9] = Toxicity against human erythrocytes assessed as hemolysis; assay type: cell-based, Erythrocyte
Candida parapsilosis [10] = assay: Antifungal activity against Candida parapsilosis after 24 to 72 hrs by broth microdilution method; assay type: functional; settings: Lodderomyces parapsilosis; summary of the method: as §1
Pichia kudriavzevii [11] = assay: Antifungal activity against Candida krusei after 24 to 72 hrs by broth microdilution method; assay type: functional; summary of the method: as §1
Candida dubliniensis [12] = assay: Antifungal activity against Candida dubliniensis after 24 to 72 hrs by broth microdilution method; assay type: functional; summary of the method: as §1
[13] = tested on: Meyerozyma guilliermondii; assay: Antifungal activity against Candida guilliermondii after 24 to 72 hrs by broth microdilution method; assay type: functional; summary of the method: as §1
Cryptococcus neoformans [14] = assay: Antifungal activity against Cryptococcus neoformans 05-202523 after 48 to 72 hrs; assay type: functional; summary of the method: as §2
Aspergillus flavus [15] = assay: Antifungal activity against Aspergillus flavus ATCC 204304 after 48 to 72 hrs; assay type: functional; summary of the method: as §2
Exophiala spinifera = assay: Antifungal activity against Exophiala spinifera 03-200803 after 24 to 72 hrs by broth microdilution method; assay type: functional
Summary of the method: (§3)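 Mold isolates subcultured on potato dextrose agar, then tested by CLSI M38-A2 broth microdilution in RPMI 1640 (L-glutamine, no bicarbonate) buffered to pH 7.0 with 0.165 M MOPS. Compounds were dissolved in water and tested at a final 0.175–87.5 μM. Plates were incubated at 35°C. MIC was read visually as the lowest concentration giving 100% inhibition versus the growth control. Each isolate was run in duplicate in two independent experiments.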

Fusarium solani = assay: Antifungal activity against Fusarium solani 04-203102 after 24 to 72 hrs by broth microdilution method; assay type: functional; summary of the method: as §3
[16] = Antifungal activity against Paecilomyces lilacinus 05-200601 after 24 to 72 hrs by broth microdilution method; assay type: functional; settings: Purpureocillium lilacinum; summary of the method: as §3
Rhizopus arrhizus = assay: Antifungal activity against Rhizopus oryzae 05-203111 after 24 to 72 hrs by broth microdilution method; assay type: functional; summary of the method: as §3
Aspergillus fumigatus [17] = assay: Antifungal activity against Aspergillus fumigatus 05-203114 after 24 to 72 hrs by broth microdilution method; assay type: functional; summary of the method: as §1
Aspergillus flavus [18] = assay: Antifungal activity against Aspergillus flavus ATCC 204304 after 24 to 72 hrs by broth microdilution method; assay type: functional; summary of the method: as §1
Aspergillus flavus [19] = assay: Antifungal activity against Aspergillus flavus 05-203758 after 24 to 72 hrs by broth microdilution method; assay type: functional; summary of the method: as §1
Aspergillus terreus = assay: Antifungal activity against Aspergillus terreus 05-202844 after 24 to 72 hrs by broth microdilution method; assay type: functional; summary of the method: as §1
Scedosporium apiospermum = assay: Antifungal activity against Scedosporium apiospermum 05-203100 after 24 to 72 hrs by broth microdilution method; assay type: functional; summary of the method: as §3
[20] = tested on: Cunninghamella bertholletiae; assay: Antifungal activity against Cunninghamella bertholletiae 99-12187 after 24 to 72 hrs by broth microdilution method; assay type: functional; summary of the method: as §1
Lichtheimia corymbifera = assay: Antifungal activity against Absidia corymbifera 04-200170 after 24 to 72 hrs by broth microdilution method; assay type: functional; summary of the method: as §1
Aspergillus fumigatus [21] = assay: Antifungal activity against Aspergillus fumigatus ATCC 204305 after 24 to 72 hrs by broth microdilution method; assay type: functional; summary of the method: as §1
[22] = tested on: Cryptococcus gattii species complex; assay: Antifungal activity against Cryptococcus gattii 05-200122 after 24 to 72 hrs by broth microdilution method; assay type: functional, Cryptococcus bacillisporus; summary of the method: as §1
Cryptococcus neoformans [23] = assay: Antifungal activity against Cryptococcus neoformans ATCC 90112 after 24 to 72 hrs by broth microdilution method; assay type: functional; summary of the method: as §1
Candida tropicalis [24] = assay: Antifungal activity against Candida tropicalis 04-202361 after 24 to 72 hrs by broth microdilution method; assay type: functional; summary of the method: as §1
Nakaseomyces glabratus = assay: Antifungal activity against Candida glabrata 04-202345 after 24 to 72 hrs by broth microdilution method; assay type: functional; summary of the method: as §1
Candida parapsilosis [25] = assay: Antifungal activity against Candida parapsilosis 04-202398 after 24 to 72 hrs by broth microdilution method; assay type: functional; settings: Lodderomyces parapsilosis; summary of the method: as §1
Pichia kudriavzevii [26] = assay: Antifungal activity against Candida krusei 04-202328 after 24 to 72 hrs by broth microdilution method; assay type: functional; summary of the method: as §1
Candida parapsilosis [27] = assay: Antifungal activity against Candida parapsilosis ATCC 22019 after 24 to 72 hrs by broth microdilution method; assay type: functional; settings: Lodderomyces parapsilosis; summary of the method: as §1
Pichia kudriavzevii [28] = assay: Antifungal activity against Candida krusei ATCC 6258 after 24 to 72 hrs by broth microdilution method; assay type: functional; summary of the method: as §1
Candida albicans [29] = assay: Antifungal activity against Candida albicans ATCC 10231 after 24 to 72 hrs by broth microdilution method; assay type: functional; summary of the method: as §1
Clavispora lusitaniae [30] = assay: Antifungal activity against Candida lusitaniae after 24 to 72 hrs by broth microdilution method; assay type: functional; summary of the method: as §1
[31] = Antifungal activity against Exophiala jeanselmei 03-200268 after 24 to 72 hrs by broth microdilution method; assay type: functional; summary of the method: as §1

Compound: CCCCCCc1cc[n+](CCCCCCCCCCCC[n+]2ccc(CCCCCC)cc2)cc1.[Cl-].[Cl-]
- MIC [1]: 0.79 µg/mL
- MIC50 [1]: 0.79 µg/mL
- MIC90 [1]: 0.79 µg/mL
- MFC50 (Candida albicans [2]): 1.56 µg/mL
- MFC90 (Candida albicans [2]): 1.56 µg/mL
- MFC (Candida albicans [2]; Candida albicans): 1.56 µg/mL
- MFC50 (Candida tropicalis [3]): 1.56 µg/mL
- MFC90 (Candida tropicalis [3]): 1.56 µg/mL
- MFC (Candida tropicalis [3]; Candida tropicalis): 0.39 µg/mL
- MFC50 (Candida parapsilosis [4]): 49.5 µg/mL
- MFC90 (Candida parapsilosis [4]): 49.5 µg/mL
- MFC (Candida parapsilosis [4]; Lodderomyces parapsilosis): 24.9 µg/mL
- MFC50 (Candida dubliniensis [5]): 0.79 µg/mL
- MFC90 (Candida dubliniensis [5]): 0.79 µg/mL
- MFC (Candida dubliniensis [5]; Candida dubliniensis): 0.79 µg/mL
- MFC50 [6]: 0.79 µg/mL
- MFC90 [6]: 1.56 µg/mL
- MFC ([6]; Meyerozyma guilliermondii): 0.39 µg/mL
- MFC50 (Clavispora lusitaniae [7]): 0.79 µg/mL
- MFC90 (Clavispora lusitaniae [7]): 6.22 µg/mL
- MFC (Clavispora lusitaniae [7]; Clavispora lusitaniae): 0.79 µg/mL
- MFC50 [8]: 0.79 µg/mL
- MFC90 [8]: 0.79 µg/mL
- MFC ([8]; Cryptococcus gattii species complex): 0.79 µg/mL
- HC50 [9]: > 129 µM
- IC50 [9]: > 48 µM
- MIC (Candida parapsilosis [10]): 28.6 µg/mL
- MIC50 (Candida parapsilosis [10]): 24.9 µg/mL
- MIC90 (Candida parapsilosis [10]): 49.5 µg/mL
- MIC (Pichia kudriavzevii [11]): 1.36 µg/mL
- MIC50 (Pichia kudriavzevii [11]): 1.56 µg/mL
- MIC90 (Pichia kudriavzevii [11]): 1.56 µg/mL
- MIC (Candida dubliniensis [12]): 0.739 µg/mL
- MIC50 (Candida dubliniensis [12]): 0.79 µg/mL
- MIC90 (Candida dubliniensis [12]): 0.79 µg/mL
- MIC [13]: 0.789 µg/mL
- MIC50 [13]: 0.79 µg/mL
- MIC90 [13]: 1.56 µg/mL
- MFC (Cryptococcus neoformans [14]): 25.3 µg/mL
- MFC (Aspergillus flavus [15]): 25.3 µg/mL
- MIC (Exophiala spinifera): 1.58 µg/mL
- MIC (Fusarium solani): 12.7 µg/mL
- MIC [16]: 50.7 µg/mL
- MIC (Rhizopus arrhizus): 0.79 µg/mL
- MIC (Aspergillus fumigatus [17]): 12.7 µg/mL
- MIC (Aspergillus flavus [18]): 12.7 µg/mL
- MIC (Aspergillus flavus [19]): 25.3 µg/mL
- MIC (Aspergillus terreus): 0.79 µg/mL
- MIC (Scedosporium apiospermum): 50.7 µg/mL
- MIC [20]: 12.7 µg/mL
- MIC (Lichtheimia corymbifera): 50.7 µg/mL
- MIC (Aspergillus fumigatus [21]): 12.7 µg/mL
- MIC [22]: 0.79 µg/mL
- MIC (Cryptococcus neoformans [23]): 0.79 µg/mL
- MIC (Candida tropicalis [24]): 0.79 µg/mL
- MIC (Nakaseomyces glabratus): 0.79 µg/mL
- MIC (Candida parapsilosis [25]): 25.3 µg/mL
- MIC (Pichia kudriavzevii [26]): 3.2 µg/mL
- MIC (Candida parapsilosis [27]): 0.79 µg/mL
- MIC (Pichia kudriavzevii [28]): 3.2 µg/mL
- MIC (Candida albicans [29]): 0.79 µg/mL
- MIC (Clavispora lusitaniae [30]): 1.04 µg/mL
- MIC50 (Clavispora lusitaniae [30]): 0.79 µg/mL
- MIC90 (Clavispora lusitaniae [30]): 1.56 µg/mL
- MIC [31]: 0.79 µg/mL

— ChEMBL document CHEMBL1629527, “In vitro antifungal activities of bis(alkylpyridinium)alkane compounds against pathogenic yeasts and molds” (Antimicrob Agents Chemother, 2010)
